Data from ChEMBL document CHEMBL1914423, “New imidazo[2,1-b]thiazole derivatives: synthesis, in vitro anticancer evaluation, and in silico studies” (Eur J Med Chem, 2011).

Tests used:
Assay type in all cases: functional
[1] = tested on: MDA-MB-231; test: Anticancer activity against human MDA-MB-231 cells after 48 hrs by SRB assay; settings: MDA-MB-231, 48 h; for CC50: read-out: LC50 (the source's name)
Summary of the method: (§1)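 NCI five-dose screen. Cells in RPMI 1640 with 5% FBS and 2 mM L-glutamine, seeded at 5000–40,000 cells/well according to doubling time, then pre-incubated 24 h at 37 °C in 5% CO2. Drugs dissolved in DMSO, five concentrations by 10-fold or 1/2-log dilution. Cells fixed with TCA, SRB-stained, A515 read. IC50 solved from [(Ti−Tz)/(C−Tz)]×100 = 50.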

[2] = tested on: Malme-3M; test: Anticancer activity against human MALME-3M cells after 48 hrs by SRB assay; settings: for CC50: read-out: LC50 (the source's name); summary of the method: as §1
[3] = tested on: ACHN; test: Anticancer activity against human ACHN cells after 48 hrs by SRB assay; settings: for CC50: read-out: LC50 (the source's name); summary of the method: as §1
[4] = tested on: COLO 205; test: Anticancer activity against human COLO205 cells after 48 hrs by SRB assay; settings: COLO 205, 48 h; for CC50: read-out: LC50 (the source's name); summary of the method: as §1
[5] = tested on: SF-295; test: Anticancer activity against human SF295 cells after 48 hrs by SRB assay; settings: SF-295, 48 h; for CC50: read-out: LC50 (the source's name)
[6] = tested on: SK-MEL-28; test: Anticancer activity against human SK-MEL-28 cells after 48 hrs by SRB assay; settings: SK-MEL-28, 48 h; for CC50: read-out: LC50 (the source's name)
[7] = tested on: SN12C; test: Anticancer activity against human SN12C cells after 48 hrs by SRB assay; settings: for CC50: read-out: LC50 (the source's name)
[8] = Anticancer activity against human Hs 578T cells after 48 hrs by SRB assay; settings: for CC50: read-out: LC50 (the source's name); summary of the method: as §1
[9] = tested on: KM12; test: Anticancer activity against human KM12 cells after 48 hrs by SRB assay; settings: KM12, 48 h; for CC50: read-out: LC50 (the source's name); summary of the method: as §1
[10] = tested on: T47D; test: Anticancer activity against human T47D cells after 48 hrs by SRB assay; settings: for CC50: read-out: LC50 (the source's name)
Summary of the method: (§2)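 NCI-60 five-dose mode: cells in RPMI 1640 with 5% FBS and 2 mM glutamine, plated at 5000–40,000 cells/well, and preincubated 24 h, with time-zero plates TCA-fixed. Drug given at five concentrations (10-fold or ½-log serial dilutions). Cold TCA fixation 60 min at 4 °C, SRB stain, Tris solubilization, A515. IC50 taken where [(Ti−Tz)/(C−Tz)]×100 = 50.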

[11] = tested on: NCI-H460; test: Anticancer activity against human NCI-H460 cells after 48 hrs by SRB assay; settings: NCI-H460, 48 h
[12] = tested on: HT-29; test: Anticancer activity against human HT-29 cells after 48 hrs by SRB assay; settings: HT-29, 48 h; for CC50: read-out: LC50 (the source's name); summary of the method: as §1
[13] = tested on: NCI/ADR-RES; test: Anticancer activity against human NCI/ADR-RES cells after 48 hrs by SRB assay; settings: for CC50: read-out: LC50 (the source's name)
[14] = tested on: SK-MEL-2; test: Anticancer activity against human SK-MEL-2 cells after 48 hrs by SRB assay; settings: SK-MEL-2, 48 h; for CC50: read-out: LC50 (the source's name)
[15] = tested on: MDA-MB-435; test: Anticancer activity against human MDA-MB-435 cells after 48 hrs by SRB assay; settings: MDA-MB-435, 48 h; for CC50: read-out: LC50 (the source's name); summary of the method: as §1
[16] = tested on: M14; test: Anticancer activity against human M14 cells after 48 hrs by SRB assay; settings: M14, 48 h; for CC50: read-out: LC50 (the source's name); summary of the method: as §1
[17] = tested on: CAKI-1; test: Anticancer activity against human Caki1 cells after 48 hrs by SRB assay; settings: CAKI-1, 48 h; for CC50: read-out: LC50 (the source's name); summary of the method: as §1
[18] = tested on: CCRF-CEM; test: Anticancer activity against human CCRF-CEM cells after 48 hrs by SRB assay; settings: for CC50: read-out: LC50 (the source's name); summary of the method: as §1
[19] = tested on: NCI-H322M; test: Anticancer activity against human NCI-H322M cells after 48 hrs by SRB assay; settings: for CC50: read-out: LC50 (the source's name)
[20] = tested on: HCT-116; test: Anticancer activity against human HCT116 cells after 48 hrs by SRB assay; settings: HCT-116, 48 h; for CC50: read-out: LC50 (the source's name); summary of the method: as §1
[21] = tested on: HOP-62; test: Anticancer activity against human HOP62 cells after 48 hrs by SRB assay; settings: HOP-62, 48 h; summary of the method: as §1
[22] = tested on: UACC-62; test: Anticancer activity against human UACC62 cells after 48 hrs by SRB assay; settings: UACC-62, 48 h; for CC50: read-out: LC50 (the source's name); summary of the method: as §2
[23] = tested on: HL-60(TB); test: Anticancer activity against human HL-60(TB) cells after 48 hrs by SRB assay; settings: HL-60, 48 h
Summary of the method: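 NCI-60 five-dose screen. Cells grown in RPMI 1640 with 5% FBS and 2 mM L-glutamine, seeded at 5000–40,000 cells/well, and held 24 h at 37 °C and 5% CO₂ before drug. DMSO stocks were diluted into five concentrations (10-fold or ½-log steps). Settled suspension cells were fixed with cold TCA, SRB-stained, and read at 515 nm. […] was taken where [(Ti−Tz)/(C−Tz)]×100 = 50.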

[24] = tested on: HCT-15; test: Anticancer activity against human HCT15 cells after 48 hrs by SRB assay; settings: HCT-15, 48 h; for CC50: read-out: LC50 (the source's name); summary of the method: as §1
[25] = tested on: HOP-92; test: Anticancer activity against human HOP92 cells after 48 hrs by SRB assay; settings: HOP-92, 48 h; for CC50: read-out: LC50 (the source's name); summary of the method: as §1
[26] = tested on: NCI-H522; test: Anticancer activity against human NCI-H522 cells after 48 hrs by SRB assay; settings: NCI-H522, 48 h; for CC50: read-out: LC50 (the source's name)
[27] = tested on: U-251; test: Anticancer activity against human U251 cells after 48 hrs by SRB assay; settings: U-251, 48 h; for CC50: read-out: LC50 (the source's name); summary of the method: as §2
[28] = tested on: OVCAR-3; test: Anticancer activity against human OVCAR3 cells after 48 hrs by SRB assay; settings: OVCAR-3, 48 h; for CC50: read-out: LC50 (the source's name)

Compound: O=C(NCCNc1nccc(-c2c(-c3cccc(O)c3)nc3sccn23)n1)c1ccccc1
- GI50 [1]: 7.05 µM
- TGI [1]: 31.5 µM
- CC50 [1]: > 100 µM
- GI50 [2]: 0.205 µM
- CC50 [2]: > 100 µM
- GI50 [3]: 6.43 µM
- TGI [3]: 34.9 µM
- CC50 [3]: > 100 µM
- GI50 [4]: 3.99 µM
- TGI [4]: 23.8 µM
- CC50 [4]: > 100 µM
- GI50 [5]: 12.9 µM
- TGI [5]: 38 µM
- CC50 [5]: > 100 µM
- GI50 [6]: 0.336 µM
- TGI [6]: 99.1 µM
- CC50 [6]: > 100 µM
- GI50 [7]: 9.04 µM
- TGI [7]: 38.4 µM
- CC50 [7]: > 100 µM
- GI50 [8]: 4.86 µM
- TGI [8]: 38.3 µM
- CC50 [8]: > 100 µM
- GI50 [9]: 12.1 µM
- TGI [9]: 28.5 µM
- CC50 [9]: 67.1 µM
- GI50 [10]: 11 µM
- TGI [10]: 49 µM
- CC50 [10]: > 100 µM
- GI50 [11]: 10.4 µM
- TGI [11]: 27.5 µM
- GI50 [12]: 6.79 µM
- TGI [12]: 38.3 µM
- CC50 [12]: > 100 µM
- GI50 [13]: 34.8 µM
- TGI [13]: > 100 µM
- CC50 [13]: > 100 µM
- GI50 [14]: 2.94 µM
- TGI [14]: 12.9 µM
- CC50 [14]: 48.8 µM
- GI50 [15]: 0.578 µM
- TGI [15]: 12.8 µM
- CC50 [15]: 71.3 µM
- GI50 [16]: 0.434 µM
- TGI [16]: 12.3 µM
- CC50 [16]: 37.3 µM
- GI50 [17]: 5.92 µM
- TGI [17]: 29.6 µM
- CC50 [17]: > 100 µM
- GI50 [18]: 3.38 µM
- TGI [18]: 34.1 µM
- CC50 [18]: > 100 µM
- GI50 [19]: 26.3 µM
- TGI [19]: > 100 µM
- CC50 [19]: > 100 µM
- GI50 [20]: 4.82 µM
- TGI [20]: 17.5 µM
- CC50 [20]: 49.6 µM
- GI50 [21]: 23.5 µM
- TGI [21]: 94.2 µM
- GI50 [22]: 0.211 µM
- TGI [22]: 1.37 µM
- CC50 [22]: 25.2 µM
- GI50 [23]: 10.2 µM
- TGI [23]: 29.6 µM
- GI50 [24]: 18.8 µM
- TGI [24]: 62.2 µM
- CC50 [24]: > 100 µM
- GI50 [25]: 2.22 µM
- TGI [25]: 33.2 µM
- CC50 [25]: > 100 µM
- GI50 [26]: 5.76 µM
- TGI [26]: 25.5 µM
- CC50 [26]: 93.9 µM
- GI50 [27]: 17.9 µM
- TGI [27]: > 100 µM
- CC50 [27]: > 100 µM
- GI50 [28]: 12.3 µM
- TGI [28]: 64.8 µM
- CC50 [28]: > 100 µM

Compound: O=C(NCCNc1nccc(-c2c(-c3cccc(O)c3)nc3sccn23)n1)c1ccccc1O
- GI50 [1]: 2.63 µM
- TGI [1]: 62.3 µM
- CC50 [1]: > 100 µM
- GI50 [2]: 0.433 µM
- TGI [2]: 11.8 µM
- CC50 [2]: 45.1 µM
- GI50 [3]: 3.89 µM
- TGI [3]: > 100 µM
- CC50 [3]: > 100 µM
- GI50 [4]: 5.58 µM
- TGI [4]: 20.9 µM
- CC50 [4]: 66.1 µM
- GI50 [5]: 7.69 µM
- TGI [5]: 27.2 µM
- CC50 [5]: 83.9 µM
- GI50 [6]: 0.161 µM
- TGI [6]: 11.1 µM
- CC50 [6]: 61.2 µM
- GI50 [7]: 2.84 µM
- TGI [7]: 74.9 µM
- CC50 [7]: > 100 µM
- GI50 [8]: 2.96 µM
- TGI [8]: 26.9 µM
- CC50 [8]: > 100 µM
- GI50 [9]: 6.38 µM
- TGI [9]: 27.3 µM
- CC50 [9]: > 100 µM
- GI50 [10]: 2.95 µM
- TGI [10]: 20 µM
- CC50 [10]: > 100 µM
- GI50 [11]: 7.88 µM
- LC50 [11]: > 100 µM
- TGI [11]: 31 µM
- GI50 [12]: 4.22 µM
- TGI [12]: 15.3 µM
- CC50 [12]: 40.8 µM
- GI50 [13]: 5.05 µM
- TGI [13]: 68.5 µM
- CC50 [13]: > 100 µM
- GI50 [14]: 0.651 µM
- TGI [14]: 15.9 µM
- CC50 [14]: > 100 µM
- GI50 [15]: 1.22 µM
- TGI [15]: 3.54 µM
- CC50 [15]: 10.6 µM
- GI50 [16]: 0.683 µM
- TGI [16]: 39 µM
- CC50 [16]: > 100 µM
- GI50 [17]: 3.71 µM
- TGI [17]: 55.6 µM
- CC50 [17]: > 100 µM
- GI50 [18]: 3.43 µM
- TGI [18]: > 100 µM
- CC50 [18]: > 100 µM
- GI50 [19]: 4.6 µM
- TGI [19]: 18.5 µM
- CC50 [19]: 66.6 µM
- GI50 [20]: 5.13 µM
- TGI [20]: > 100 µM
- CC50 [20]: > 100 µM
- GI50 [21]: 3.59 µM
- LC50 (concentration killing 50% of starting cells) [21]: > 100 µM
- TGI [21]: 32.5 µM
- GI50 [22]: 8.32 µM
- TGI [22]: 96.9 µM
- CC50 [22]: > 100 µM
- GI50 [23]: 4.95 µM
- LC50 [23]: > 100 µM
- TGI [23]: > 100 µM
- GI50 [24]: 3.83 µM
- TGI [24]: 24.5 µM
- CC50 [24]: > 100 µM
- GI50 [25]: 9.74 µM
- TGI [25]: 34.7 µM
- CC50 [25]: > 100 µM
- GI50 [26]: 4.83 µM
- TGI [26]: 20.4 µM
- CC50 [26]: 57 µM
- GI50 [27]: 0.152 µM
- TGI [27]: 18.7 µM
- CC50 [27]: 64.6 µM
- GI50 [28]: 3.35 µM
- TGI [28]: 30.3 µM
- CC50 [28]: > 100 µM
